M4 ag: CHRM4 agonism in calcium assay. P08173. CHO-K1 hM4/Gqi5, Fluo-8 calcium fluorescence; vehicle 0%, full acetylcholine response 100%. activation, % at 3 µM. 360,000 compounds, 0.14% hits. AID 624127;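 active = activation above the run mean over all test wells plus 3 SD, cut at about 32% in these data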;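 note: peak over basal fluorescence ratio per well then scaled between controls; 0% = DMSO wells and 100% = acetylcholine at EC100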
Target sequence (P08173 whole entry, looked up): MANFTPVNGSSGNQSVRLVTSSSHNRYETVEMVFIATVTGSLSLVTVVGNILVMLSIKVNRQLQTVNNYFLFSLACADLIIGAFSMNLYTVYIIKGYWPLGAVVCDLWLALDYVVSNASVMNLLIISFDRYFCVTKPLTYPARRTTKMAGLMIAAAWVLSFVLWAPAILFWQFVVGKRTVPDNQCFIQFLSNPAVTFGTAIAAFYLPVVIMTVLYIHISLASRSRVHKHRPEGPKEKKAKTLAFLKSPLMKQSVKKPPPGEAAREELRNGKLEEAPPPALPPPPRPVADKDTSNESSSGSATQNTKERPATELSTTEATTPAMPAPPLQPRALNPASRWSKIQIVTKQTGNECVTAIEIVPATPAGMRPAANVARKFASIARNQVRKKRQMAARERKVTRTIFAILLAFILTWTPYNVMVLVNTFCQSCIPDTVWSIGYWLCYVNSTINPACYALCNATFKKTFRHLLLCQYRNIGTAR
CHRM4 antagonist: CHRM4 antagonism in calcium assay. CHO-hM4 cells, ACh EC80, Fluo-8 calcium fluorescence. inhibition, % at 3 µM. 360,000 compounds, 0.73% hits;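 active = inhibition above its plate's cutoff, the mean inhibition of sample wells plus 3 SD, cut at about 27% in these data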;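 note: 0% = acetylcholine EC80 with DMSO and 100% = DMSO without agonist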
M4 PAM: positive allosteric modulators of human muscarinic M4 receptor; 360,000 compounds, 0.4% hits; CHO-K1 hM4/Gqi5, Fluo-8 calcium fluorescence, ACh EC20; 0% = ACh EC20, 100% = maximal ACh; AID 624126; activation, % at 3 µM; P08173;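 active = activation above its plate's cutoff, the mean activation of sample wells plus 3 SD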
CHRM5 PAM: CHRM5 positive allosteric modulation. P08912. CHO-K1 hM5, Fluo-8 calcium, ACh EC20 PAM; 0% = ACh EC20, 100% = ACh EC100. activation, % at 3 µM. 360,000 compounds, 0.3% hits. AID 624038;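 active = activation above the run cutoff, the mean activation of all test compounds plus 3 SD, cut at about 18% in these data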
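System: CHO-K1 cell line with stable human muscarinic M5 receptor expression | Also added: EC20 acetylcholine as agonist stimulus | Compound: One concentration, 3 µM final (nominal) | Timing: Fluo-8 loading 80 min at 37 °C plus 30 min room temperature | Measured by: Fluo-8 calcium dye fluorescence, kinetic read | Read-out basis: % activation, ACh-normalized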
CHRM5 agonist: CHRM5 agonism in calcium assay | 360,000 compounds, 0.19% hits | CHO-K1 hM5 cells, Fluo-8 calcium fluorescence; 0% DMSO wells, 100% maximal acetylcholine response | AID 624037 | activation, % at 3 µM | P08912;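 active = activation above the run's mean over test compounds plus 3 SD, cut at about 23% in these data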;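 note: signal is peak over basal fluorescence ratio across the kinetic read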
CHRM5 antagonist: antagonists of human muscarinic M5 receptor (CHRM5); 360,000 compounds, 0.59% hits; P08912; AID 624040; CHO-hM5 cells, Fluo-8 calcium fluorescence, ACh EC80; inhibition, % at 3 µM;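 active = inhibition above a per-plate cutoff, the mean of that plate's test compounds plus 3 SD, cut at about 27% in these data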;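 note: 0% = acetylcholine EC80 with DMSO and 100% = DMSO without agonist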
Numbers without * were called inactive. Compounds with a hit are over-represented: about 1.9% of the library has one in this group of screens.

SMILES	M4 ag	CHRM4 antagonist	M4 PAM	CHRM5 PAM	CHRM5 agonist	CHRM5 antagonist
Cn1c(-c2ccc3c(c2)OCO3)cnc1NCc1ccc(Cl)cc1	1	14	-28	-10	-7	3
Cc1ccc(SCc2[nH]nc3c2C2(C(=O)Nc4ccc([N+](=O)[O-])cc42)C(C#N)=C(N)O3)cc1 (stereo not drawn)	2	1	51*	25*	-2	-5
O=C(NCc1ccccc1Cl)C1CCCN(c2ncnc3c2nc2n3CCCCC2)C1 (stereo not drawn)	2	2	0	-3	-5	8
CCN(CC)CCNC(=O)C12CC3CC(CC(C3)C1)C2	0	42*	-13	-4	-7	-3
N#CCC(=O)Nc1ccc(C(=O)OCC(=O)Nc2ccccc2Sc2ccccc2)cc1	24	20	-14	-15	3	28*
c1ccc(OCCOCCN2CCN(C(c3ccccc3)c3ccccc3)CC2)cc1	1	86*	-44	-22	-8	52*
COCCNC(=O)C(c1ccco1)N(Cc1ccc(OC)cc1)C(=O)Cn1nnc2ccccc21 (stereo not drawn)	3	-1	7	-5	-2	8
O=C(c1ccc(CS(=O)Cc2ccccc2Cl)o1)N1CCN(C2CCCCC2)CC1 (stereo not drawn)	4	-16	5	-1	-7	5
CCN1/C(=C/c2ccc3cc(C)ccc3[n+]2CC)Sc2cc(C)ccc21	11	17	-17	-22	8	42*
COc1ccc(S(=O)(=O)N2CCCCC2)cc1NC(=O)CN(Cc1ccco1)Cc1ccco1	20	27*	-15	-44	-3	43*
COc1cccc(C(=O)Nc2nc(-c3ccccc3)c(-c3ccccc3)o2)c1	0	-6	-1	-2	0	2
Cc1nc(-c2cccc(NC(=O)c3ccc(Br)o3)c2)cs1	5	1	-1	-12	-6	27*
CCCCOc1ccc(C(=O)O)cc1	1	8	8	-5	-2	3
CC(C)CCN1C(=O)c2cccc3c(N)ccc(c23)C1=O	97*	47*	-18	-32	313*	70*
CC(C)CN(C(=O)COC(=O)CCc1c[nH]c2ccccc12)c1c(N)n(Cc2ccccc2)c(=O)[nH]c1=O	2	0	2	1	1	7
O=C(OCCN1CCOCC1)c1ccc(Cl)cc1Cl	1	-8	15*	1	3	-6
CC1Cc2cc(S(=O)(=O)N3CCC(C(=O)N4CCN(c5ccccc5F)CC4)CC3)ccc2N1C(=O)C1CC1 (stereo not drawn)	15	37*	-11	-11	2	30*
Cc1ccc2nc(-c3ccc(NC(=S)NC(=O)CC(C)C)cc3)sc2c1	0	-1	10	-1	0	-6
CCC(C)(NC(=O)c1ccccc1)C(=O)O (stereo not drawn)	1	22	31*	9	-2	-2
Cc1cccc(C(=O)N2CCCC(Nc3ccc(C)c(C)c3)C2)n1 (stereo not drawn)	0	7	-4	-4	-2	11
O=C(Nc1ccccc1)C1CCCN(C(=O)c2ccc(F)cc2)C1 (stereo not drawn)	2	-4	22*	2	1	1
CCOC(=O)c1c(-c2ccc(C)cc2)csc1NC(=O)/C(C#N)=C/c1ccc(O)c(OC)c1	3	2	1	8	5	-13
O=C(CSC1=Nc2ccccc2C2CC=NN12)Nc1ccc2c(c1)OCO2 (stereo not drawn)	0	10	-7	0	1	9
COC(=O)CCCCCCCCCCN1CCCCC1	2	40*	-16	-6	-9	-1
CCOc1ccc(S(=O)(=O)Nc2ccc(C(=O)N3CC(C)OC(C)C3)cc2)cc1 (stereo not drawn)	16	12	-7	-7	30*	9
SMILES	M4 ag	CHRM4 antagonist	M4 PAM	CHRM5 PAM	CHRM5 agonist	CHRM5 antagonist
O=C(O)c1cccc(Cn2cc(Br)cn2)c1	1	-7	12	9	-2	-5
CC1CCN(C(=O)C2COc3ccccc3O2)CC1 (stereo not drawn)	-1	-3	6	8	0	0
CN1N=C(C(=O)NC2CCCc3c2cnn3-c2ccc(F)cc2F)CCC1=O (stereo not drawn)	3	3	-2	-1	0	3
N/C(=N\NC(=O)c1cccc(F)c1)c1cc2ccccc2oc1=O	1	-11	28*	9	0	-2
COc1ccc(OC)c(C2CC(=O)N3CN(c4ccccc4F)CSC3=C2C#N)c1 (stereo not drawn)	0	-10	3	22*	-1	-13
NC(=O)C1CCCN(C(=O)CNC(=O)C23CC4CC(CC(C4)C2)C3)C1 (stereo not drawn)	0	-15	7	5	3	-4
COC(=O)c1c(C)[nH]c(C(=O)COC(=O)c2c(C)noc2C)c1C	3	2	-1	9	3	1
O=C(NCc1ccco1)c1ccc2c(=O)n(Cc3ccco3)c(SCC(=O)N3CCCC3)nc2c1	-3	42*	-30	0	2	1
O=C(NC1CCSc2ccccc21)c1ccc(C(F)(F)F)cc1 (stereo not drawn)	0	-2	2	8	-7	-5
COc1cc(Cl)ccc1NC(=S)N(CCN1CCOCC1)C1CCN(C(C)=O)CC1	0	61*	-12	5	-2	0
COc1ccc(CN(CC2CCC(C(=O)O)CC2)C(=S)Nc2cc(C)cc(C)c2)cc1 (stereo not drawn)	4	-9	19*	-5	5	7
Cc1cccc(C)c1NC(=O)C1CCCN(CCCc2ccccc2)C1 (stereo not drawn)	2	83*	-25	-34	-11	22
CCCCNc1c(-c2ccc(SC(C)CC)c(OC)c2)nc2ccc(Cl)cn12 (stereo not drawn)	2	35*	-12	-21	-5	12
Cc1cccc(C(=O)NCC(=O)NCCSc2ccc(Br)cc2)c1	2	-2	-4	-6	-1	3
O=C1CCCC(O)=C1N=Nc1cccc(C(=O)O)c1	3	-2	20*	-7	-6	-9
CCCn1c(SCC(=O)Nc2ccc(OCC)cc2)nnc1C(C)C	1	8	-2	19*	-3	-4
CCSc1nnc(NC(=O)NC(CC)(C(F)(F)F)C(F)(F)F)s1	9	8	-9	-21	3	31*
COc1ccc(OC)c(N/C(=N/c2nc(C)cc(C)n2)NC(C)=O)c1	0	0	6	-5	3	-1
CC(C)CC(=O)N/N=C/c1c(N)n(C)c(=O)n(C)c1=O	0	-10	-4	3	1	6
